# beta cell repl: inducers of MIN6 beta-cell proliferation, primary screen, ATP luminescence, uHTS | AID 2380, 2010 | MIN6 cells proliferation, ATPlite luminescence, 48 h; cells starved in 0.2% serum; 100% = growth in 10% serum | proliferation, % at 10 µM | 330,000 compounds, 0.29% hits;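 active = compounds whose signal lies at least 3.5 SD above the mean of all wells on their plate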;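 note: 0% = DMSO-treated cells in low-serum medium and 100% = 10% serum control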
# NOD2 RIPK2 PPI: NOD2-RIPK2 binding disruptors in cells, primary screen, fluorescence, CHO cells, BLA complementation. Receptor-interacting serine/threonine-protein kinase 2 (Homo sapiens), O43353. CCF4 ratio. inhibition, % at 4.98 µM. 360,000 compounds, 0.38% hits; in the data active = inhibition above about 21%;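 note: 0% = vehicle only and 100% = reference blocker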
# MC4R barr agon: MC4R agonists recruiting beta-arrestin, primary screen, cell-based, luminescence, agonist arm of biased-ligand search. Melanocortin receptor 4 (Homo sapiens), P32245. U2OS MC4R beta-arrestin complementation; percent of melanotan II response, DMSO zero. activation, % at 8.9 µM. 360,000 compounds, 0.98% hits;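 active = activation above a per-plate cutoff, the mean activation of sample wells on that plate plus 3 SD, cut at about 8% in these data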
# Target sequence (P32245 whole entry, looked up): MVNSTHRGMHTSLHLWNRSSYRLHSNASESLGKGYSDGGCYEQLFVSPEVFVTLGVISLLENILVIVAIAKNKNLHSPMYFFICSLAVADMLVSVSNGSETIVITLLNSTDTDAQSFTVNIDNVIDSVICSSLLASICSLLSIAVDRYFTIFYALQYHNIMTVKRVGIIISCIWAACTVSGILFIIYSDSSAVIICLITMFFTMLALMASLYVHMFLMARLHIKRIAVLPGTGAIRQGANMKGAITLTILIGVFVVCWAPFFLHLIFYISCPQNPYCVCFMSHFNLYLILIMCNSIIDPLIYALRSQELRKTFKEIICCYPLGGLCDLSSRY
# TLR9-MyD88 block: inhibitors of TLR9-MyD88 association in cells, primary screen, cell-based, CHO, BLA complementation, fluorescence | CCF4 FRET ratio | AID 504734, 2011 | inhibition, % at 4.98 µM | 340,000 compounds, 0.21% hits | Toll-like receptor 9 (Homo sapiens) + Myeloid differentiation primary response protein …;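 active = inhibition above the mean over all tested compounds plus 3 SD, cut at about 21% in these data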;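 note: 0% = DMSO only wells and 100% = clavulanate BLA inhibitor control wells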
# TLR4-MyD88 BLA: inhibitors of TLR4-MyD88 association in cells, primary screen, cell-based, HeLa CL3-4, BLA complementation, FRET ratio; Toll-like receptor 4 (Homo sapiens) + Myeloid differentiation primary response protein …; HeLa CL3-4 TLR4/MyD88 BLA complementation; inhibition, % at 8.4 µM; 200,000 compounds, 0.18% hits; AID 861, 2007; in the data active = inhibition above about 25%;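 note: 0% = vehicle and 100% = reference inhibitor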
# MC4R antag cAMP: MC4R antagonists of cAMP signaling, primary screen, cell-based, TR-FRET, antagonist arm of biased-ligand search | 360,000 compounds, 0.48% hits | MC4R-expressing cells, MTII-stimulated cAMP, LANCE TR-FRET | inhibition, % at 6.5 µM | AID 540295, 2011 | Melanocortin receptor 4 (Homo sapiens), P32245;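 active = inhibition above its plate's cutoff, the mean of tested wells on that plate plus 3 SD, cut at about 29% in these data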;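 note: 0% = Melanotan II alone and 100% = Melanotan II plus saturating MCL0020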
#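 System – human MC4R-expressing U2OS cells · Also added – Melanotan II · Dosing – one concentration, 6.5 µM nominal · Timing – 30-min compound, 1-h challenge, 1-h detection, room temperature · Measured by – Eu-cAMP/anti-cAMP TR-FRET, emission 671 nm · Replicates – singlicate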
# U2OS cAMP counter: nonselective cAMP signaling inhibitors, parental cells, counter-screen for MC4R biased antagonist project, cell-based, TR-FRET, U2OS, forskolin, triplicate; shares compounds with MC4R antag cAMP; LANCE TR-FRET; inhibition, % at 6.5 µM; 1,600 compounds, 26% hits; AID 602193, 2012;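 active = mean inhibition over triplicates above the low-control well mean plus 3 SD, set per campaign, cut at about 13% in these data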;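 note: signal is single emission at 671 nm which falls as cellular cAMP rises; 0% = forskolin-stimulated wells and 100% = buffer without forskolin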
# MC4R cAMP antag: MC4R cAMP antagonists, retest, confirmation, cell-based, TR-FRET. shares compounds with MC4R antag cAMP. MC4R-expressing cells, MTII-stimulated cAMP. inhibition, % at 6.5 µM. 1,600 compounds, 27% hits; in the data active = inhibition above about 29%;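 note: 0% = agonist stimulated wells alone and 100% = agonist stimulated wells plus saturating reference antagonist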
# Active calls of the source: *; . = no result shown; + = active, no number. Only some compounds are listed: those with a hit (about 2.1% of all), similar ones and a draw of the others.
SMILES,beta cell repl,NOD2 RIPK2 PPI,MC4R barr agon,TLR9-MyD88 block,TLR4-MyD88 BLA,MC4R antag cAMP,U2OS cAMP counter,MC4R cAMP antag
COc1cccc(Oc2ccc(S(=O)(=O)N3CCOCC3)cc2[N+](=O)[O-])c1,0,-6,-3,-9,.,0,.,.
CC(OC(=O)c1ccc(Cl)nc1)C(=O)N1CCc2ccccc21 (configuration not stated),-3,-1,-2,-13,.,17,.,.
CCN(CC(=O)Nc1c(F)cccc1F)C(=O)CCN1C(=O)c2cccc([N+](=O)[O-])c2C1=O,-3,-6,-2,-10,.,36*,16*,49*
CCOC(=O)c1c(NC(=O)COC(=O)Cn2cnc3c2c(=O)n(C)c(=O)n3C)sc(C)c1CC,0,0,-2,-5,.,-1,.,.
CSc1nc(-c2cccs2)c(C#N)c(=O)[nH]1,2,3,-1,-5,.,45*,43*,85*
CN(C)CCCN(C(=O)COc1ccc(Cl)cc1)c1nc2ccc(F)cc2s1,-1,7,1,6,4,6,.,.
COc1cc(/C=C2\C(=N)N3N=C(S(C)(=O)=O)SC3=NC2=O)ccc1OCCOc1ccc(C)cc1,-4,7,0,-9,.,34*,1,-10
CNC(=O)NC(=O)CSc1nc(-c2cccs2)c(C#N)c(=O)[nH]1,3,-6,-1,-9,0,121*,87*,153*
Cc1cc(C)n(-c2ccc(C(=O)OCC(=O)Nc3ccccc3F)cc2)n1,2,-4,-6,-5,.,9,.,.
CCN(CC)S(=O)(=O)c1ccc(Cl)c(C(=O)OC2CC(C)OC2=O)c1 (configuration not stated),1,-2,2,-10,.,40*,9,20
CCOC(=O)NC(=O)CSc1nc(-c2ccc(C)c(C)c2)cn1-c1ccccc1,-1,5,0,2,-1,4,.,.
Cc1ccc2nc(-c3ccc(F)cc3)c(CC3CCCCC3)n2c1,.,-6,.,.,.,.,.,.
CCOC(=O)c1c(NC(=O)Cc2cccs2)sc(C(=O)NC2CCCC2)c1C,-3,6,-1,1,-2,6,.,.
Cc1ccc(Cl)cc1NC(=S)N1CCC(c2ccccc2)C1 (configuration not stated),6,-5,-1,-4,-6,30*,-1,-5
C=C(C)CN(CC)C(=O)CCc1nnc(CCCc2ccccc2)o1,0,8,-1,-10,0,31*,-2,-11
CCOC(=O)c1sc(=S)[nH]c1C,.,-4,-3,-13,.,43*,10,31*
Cc1nnc(SC(C)C(=O)NC2CCCCC2)[nH]c1=O (configuration not stated),.,-4,-2,-10,.,3,.,.
COC(=O)c1cn(CCOc2ccc(C)cc2)c2ccccc12,-4,4,6,3,10,2,.,.
CC(=O)Nc1ccc(S(=O)(=O)NNC(=O)COc2cc(C)ccc2C(C)C)cc1,1,-7,-1,-1,10,13,.,.
COc1ccc(/C=N/NC(=O)CCn2c3ccccc3c3ccccc32)cc1OC,1,-4,1,-11,2,29*,-4,-18
Cc1ccc(NC(=S)Nc2ccccn2)cc1C,-1,2,2,.,.,-4,.,.
C=C(C)c1cccc(C(C)(C)NC(=O)NCc2ccc(OC)c(OC)c2)c1,0,1,-1,-8,-4,9,.,.
S=c1[nH]nc(-c2cccc(Br)c2)o1,-3,7,-3,9,1,46*,16*,24
O=[N+]([O-])c1ccc(NN=Cc2cccc3ccccc23)nc1,.,9,2,1,.,-2,.,.
O=C(CSc1ccccn1)C12CC3CC(CC(C3)C1)C2,3,-4,4,9,10,32*,2,-5
SMILES,beta cell repl,NOD2 RIPK2 PPI,MC4R barr agon,TLR9-MyD88 block,TLR4-MyD88 BLA,MC4R antag cAMP,U2OS cAMP counter,MC4R cAMP antag
O=c1c2c(-c3cccs3)csc2[nH]c(=S)n1-c1ccccc1,-3,-10,-1,-1,0,31*,18*,33*
N#Cc1ccc(C(C(=O)NC2CCCCC2)n2c(=O)c(-c3ccco3)nc3ccccc32)cc1 (configuration not stated),.,-1,.,.,.,.,.,.
CCOC(=O)c1ccc(N=c2sc(C(=O)OC)cc(=O)n2-c2ccc(C(=O)OCC)cc2)cc1,-7,0,1,-4,2,32*,6,18
O=C1Nc2cccc3c2N(CCC3)C2=C1CCC2,.,-6,0,-12,.,30*,1,11
CCC(C)(O)c1[nH]c2ccc(C#N)cc2c1C (configuration not stated),-1,-2,-1,0,.,3,.,.
CCn1nnc2cc(C(=O)NCCc3ccccc3F)ccc21,-3,-9,0,-3,.,-3,.,.
O=C(Nc1cc(Cl)ncn1)c1ccccc1,-3,6,0,.,.,30*,17*,38*
O=C(COC(=O)/C=C/c1ccccc1[N+](=O)[O-])Nc1ccc(OC(F)F)cc1,-1,-4,4,5,-14,2,.,.
Cc1cc(C)n(/N=C/c2cc([N+](=O)[O-])ccc2O)c(=O)c1,0,-9,-3,3,-2,9,.,.
CCOc1ccc(C(=O)NCC(=O)OC2CCOC2=O)cc1OCC (configuration not stated),0,-1,-1,-4,4,32*,16*,12
CCNc1ccc(C(=O)OCC(=O)NC(=O)NCC(C)C)cc1[N+](=O)[O-],3,-6,-3,2,5,10,.,.
COc1ccc(-n2c(-c3cccc(OC)c3)nc(=S)c3c2CCCC3)cc1,-2,-1,-1,-7,-12,31*,17*,33*
